Assay results reported in ChEMBL document CHEMBL1137398, “Synthesis and immunobiological activity of an original series of acyclic lipid a mimics based on a pseudodipeptide backbone” (J Med Chem, 2006).
Values after ≈ are worked out from the molar mass of the structure shown. Active and inactive are the calls of the source. The calls are words filed in the database; no cut-off is given here.

How the values were obtained:
Oryctolagus cuniculus [1] = assay: Induction of pyrogenicity in rabbit assessed as increase in temperature at 0.001 mg/kg, iv; type: functional, organism-based; set-up: dose 0.001 mg/kg
Summary of the method: (§1)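 Rabbit pyrogenicity test, iv injection, with water as control. Read-out is the summed temperature rise in three rabbits (°C), scored pass, inconclusive or fail.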

PBMC [2] = assay: Antagonist effect on LPS-induced IL6 production in human PBMC at 2 ug/mL; type: functional, cell-based
Summary of the method: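 Human PBMC from healthy donor buffy coat, isolated on Ficoll (1.077 g/mL). Cultured at 1 × 10⁶ viable cells/well in RPMI-1640 with 10% FCS, penicillin/streptomycin and L-glutamine. Pre-incubated 90 min at 37 °C, 5% CO₂ with compound at final 0.02, 0.2, 2 or 20 µg/mL. E. coli LPS (055:B5) then added at 0.01 µg/mL. After 24 h, supernatant IL-6 measured by ELISA.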

Macrophage = assay: Induction of NO production in murine macrophage; type: functional, cell-based; details: Mus musculus
Summary of the method: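 Bone-marrow macrophages from six-week-old male C57BL/6 mice, differentiated 8 d in DMEM with 20% horse serum and 30% L929 supernatant. Then set to 700 000 cells/mL in DMEM with 5% FCS. Serially diluted compounds were incubated with cells in triplicate for 22 h at 37 °C, 8% CO₂. Supernatant nitrite measured by Griess reaction at 562 nm (reference 690 nm) against a standard curve. Reported as mean ± SD dose-response.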

Oryctolagus cuniculus [3] = assay: Induction of pyrogenicity in rabbit assessed as increase in temperature at 0.01 mg/kg, iv; type: functional, organism-based; set-up: dose 0.01 mg/kg; summary of the method: as §1
Limulus = assay: Endotoxicity against horseshoe crab blood at 0.1 mg/mL by LAL chromogenic assay; type: toxicity, organism-based; details: limulus polyphemus
Summary of the method: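 LAL chromogenic endotoxin assay with compound at 0.1 mg/mL. Average of three independent experiments.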

Oryctolagus cuniculus [4] = assay: Induction of pyrogenicity in rabbit assessed as increase in temperature at 0.1 mg/kg, iv; type: functional, organism-based; set-up: dose 0.1 mg/kg; summary of the method: as §1
PBMC [5] = assay: Induction of IL6 production in human PBMC at 20 ug/ml relative to LPS; type: functional, cell-based
Summary of the method: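 Human PBMC isolated on Ficoll from donor buffy coat. Cultured at 1 × 10⁶ viable cells/well in RPMI-1640 with 10% FCS and antibiotics. Incubated at 37 °C, 5% CO₂ with compound at final 20 µg/mL. Controls were medium alone and E. coli LPS (055:B5). Supernatant harvested at 24 h and IL-6 measured by ELISA; detection limit 10 pg/mL.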

Row | SMILES | EC50 (Macrophage) [µg/mL] | Activity (Oryctolagus cuniculus [1]) | Activity (PBMC [2]) | Activity (Oryctolagus cuniculus [3]) | Activity (Limulus) [EU/ml] | Activity (Oryctolagus cuniculus [4]) | Activity (PBMC [5])
1 | CCCCCCCCCCCC(=O)O[C@H](CCCCCCCCCCC)CC(=O)NC(CCOP(=O)(O)O)C(=O)NCCC[C@H](CO)NC(=O)C[C@H](O)CCCCCCCCCCC (mixture of isomers) | 3.53 | inactive | inactive | inactive | 16238 | Active | 
2 | CCCCCCCCCCCC(=O)O[C@H](CCCCCCCCCCC)CC(=O)N[C@H]1[C@H](OC[C@H]2O[C@H](OP(=O)(O)O)[C@H](NC(=O)C[C@H](O)CCCCCCCCCCC)[C@@H](O)[C@@H]2O)O[C@H](CO)[C@@H](OP(=O)(O)O)[C@@H]1O [DEFOSLIMOD] | 0.025 (≈ 0.022 µM) |  |  |  |  |  | 
3 | CCCCCCCCCCCC(=O)O[C@H](CCCCCCCCCCC)CC(=O)N[C@H](CCOP(=O)(O)O)C(=O)NCCC[C@H](CO)NC(=O)C[C@H](O)CCCCCCCCCCC | 1.85 (≈ 1.98 µM) |  | inactive |  | 14257 |  | 
4 | CCCCCCCCCCCC(=O)O[C@H](CCCCCCCCCCC)CC(=O)N[C@@H](CCOP(=O)(O)O)C(=O)NCCC[C@H](CO)NC(=O)C[C@H](O)CCCCCCCCCCC | 6.86 (≈ 7.34 µM) |  | inactive |  | 9320 |  | 

Continued, in another order:

Row | EC50 (Macrophage) [µg/mL] | SMILES | Activity (Oryctolagus cuniculus [1]) | Activity (PBMC [2]) | Activity (Oryctolagus cuniculus [3]) | Activity (Limulus) [EU/ml] | Activity (Oryctolagus cuniculus [4]) | Activity (PBMC [5])
5 | 0.15 (≈ 0.148 µM) | CCCCCCCCCCCC(=O)O[C@H](CCCCCCCCCCC)CC(=O)N[C@@H](CCOP(=O)(O)O)C(=O)NCCC[C@H](COP(=O)(O)O)NC(=O)C[C@H](O)CCCCCCCCCCC |  | Active |  | 240 |  | inactive
6 | 0.083 | CCCCCCCCCCCC(=O)O[C@H](CCCCCCCCCCC)CC(=O)NC(CCOP(=O)(O)O)C(=O)NCCC[C@H](COP(=O)(O)O)NC(=O)C[C@H](O)CCCCCCCCCCC (mixture of isomers) | inactive | Active | inactive | 874 |  | inactive
7 | 0.55 (≈ 0.542 µM) | CCCCCCCCCCCC(=O)O[C@H](CCCCCCCCCCC)CC(=O)N[C@H](CCOP(=O)(O)O)C(=O)NCCC[C@H](COP(=O)(O)O)NC(=O)C[C@H](O)CCCCCCCCCCC |  | Active |  | 1072 |  | inactive
